≈ marks a conversion by molar mass, not a printed value.
Each compound was assayed on Mycobacterium tuberculosis (assay: Activity against Mycobacterium tuberculosis (H37Rv) using the standard BACTEC radiometric growth assay). Conditions: not given.
Type: functional
Procedure, shortened: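 BACTEC radiometric MIC against M. tuberculosis H37Rv. Compounds in DMSO (1 mg/mL stock), final 50, 25, 12.5, 6.25, 3.0, 1.5 µg/mL. Inoculum 0.1 mL of a 1.0 McFarland suspension. Controls: DMSO direct control and 1:100 organism dilution. Incubated 37 °C, growth index read daily until the 1:100 control reached 30. MIC = lowest concentration with 1-day GI change below the 1:100 control.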

Compound `CCCCCCCCC[S+]([O-])CC(N)=O` (single isomer, unassigned) has an MIC of 25 µg/mL (≈ 107 µM).

Same assay, conditions: Mycobacterium tuberculosis; read-out: MIC

First: CCCCCCCC[S+]([O-])CC(=O)OC (stereo unspecified)
Second: CCCCCCCCC[S+]([O-])CC(=O)OC (racemic)
The MIC of the first is lower: 12.5 µg/mL (≈ 53.3 µM) for the first, over 25 µg/mL for the second.

First: CC(C)CCCC(C)CCS(=O)(=O)CC(N)=O (stereo unspecified)
Second: CC(C)CCCCCCCS(=O)(=O)CC(N)=O
The MIC of the first is 4.2-fold higher: 6.25 µg/mL (≈ 23.7 µM) for the first, 1.5 µg/mL (≈ 5.69 µM) for the second.

`CCCCCCCCS(=O)(=O)NS(C)(=O)=O` and `CCCCCCCCS(=O)(=O)NS(N)(=O)=O` cannot be ordered by MIC: over 25 µg/mL for the first, over 25 µg/mL for the second.

`CCCCCCS(=O)(=O)CC(N)=O` and `CCCCCCCS(=O)(=O)CC(N)=O` cannot be ordered by MIC: over 50 µg/mL for the first, over 25 µg/mL for the second.

Compared with `NC(=O)CS(=O)(=O)CCCCc1ccccc1`, `NC(=O)CS(=O)(=O)CCCCCc1ccccc1` is lower in MIC: over 25 µg/mL for the first, 12.5 µg/mL (≈ 46.4 µM) for the second.

Going from `CCCCCCCCCCP(=O)([O-])CC(N)=O.[K+]` to `CCCCCCCCCC[S+]([O-])CC(N)=O` (stereo unspecified), the MIC falls from over 50 µg/mL to 6.25 µg/mL (≈ 25.3 µM).

Compared with `CCCCCCCCCCS(=O)(=O)CCC(N)=O`, `CCCCCCCCCCS(=O)(=O)CC(N)=O` is lower in MIC: over 25 µg/mL for the first, 1.5 µg/mL (≈ 5.69 µM) for the second.

First: CCCCCCCCS(=O)(=O)CC(N)=O
Second: CCCCCCCCCS(=O)(=O)CC(N)=O
The MIC of the first is 2.1-fold higher: 6.25 µg/mL (≈ 26.6 µM) for the first, 3 µg/mL (≈ 12 µM) for the second.

`CCCCCCCCS(=O)(=O)CC(=O)O` and `CCCCCCCCS(=O)(=O)CC(=O)OC` cannot be ordered by MIC: over 25 µg/mL for the first, over 25 µg/mL for the second.

Going from `CCCCCCCCCCCCCCCCCCS(=O)(=O)CC(N)=O` to `CCCCCCCCCCCCS(=O)(=O)CC(N)=O`, the MIC falls from over 50 µg/mL to 12.5 µg/mL (≈ 42.9 µM).

Going from `CCCCCCCC[S+]([O-])CC(=O)OCc1ccccc1` (stereo unspecified) to `CCCCCCCCS(=O)(=O)CC(=O)OCc1ccccc1`, the MIC rises from 6.25 µg/mL (≈ 20.1 µM) to 12.5 µg/mL (≈ 38.3 µM) (2-fold).

`CCCCCCCCS(=O)(=O)NC(N)=O` and `CCCCCCCCCCS(=O)(=O)C(C)C(N)=O` (stereo unspecified) cannot be ordered by MIC: over 25 µg/mL for the first, over 25 µg/mL for the second.

`CCCCCCC/C=C/S(=O)(=O)CC(N)=O` and `CCCCCCC/C=C\S(=O)(=O)CC(N)=O` are the same in MIC: 12.5 µg/mL (≈ 50.5 µM) for the first, 12.5 µg/mL (≈ 50.5 µM) for the second.

Going from `CCOCCOCCS(=O)(=O)CC(N)=O` to `NC(=O)CS(=O)(=O)CCCCCCc1ccccc1`, the MIC falls from over 25 µg/mL to 12.5 µg/mL (≈ 44.1 µM).

Compared with `CCCCCCCCCCOCC(N)=O`, `CCCCCCCCCCSCC(N)=O` is lower in MIC: over 25 µg/mL for the first, 25 µg/mL (≈ 108 µM) for the second.

`CCCCCCCCC[S@@+]([O-])CC(N)=O` and `CCCCCCCCC[S+]([O-])CC(N)=O` (racemic) are the same in MIC: 25 µg/mL (≈ 107 µM) for the first, 25 µg/mL (≈ 107 µM) for the second.

Compared with `CCCCCCCCC[S+]([O-])CC(=O)OC` (single isomer, unassigned), `CC[C@@H](CO)NCCN[C@@H](CC)CO` [ETHAMBUTOL] is lower in MIC: over 25 µg/mL for the first, 2 µg/mL (≈ 9.79 µM) for the second.

First: C/C=C/C/C=C/CCC(=O)[C@H]1O[C@H]1C(N)=O [CERULENIN]
Second: NC(=O)c1cnccn1 [PYRAZINAMIDE]
The MIC of the first is 67-fold lower: 1.5 µg/mL (≈ 6.72 µM) for the first, 100 µg/mL (≈ 812 µM) for the second.

First: NNC(=O)c1ccncc1 [ISONIAZID]
Second: C=C/C(C)=C/[C@@]1(C)SC(=O)C(C)=C1O [THIOLACTOMYCIN]
The MIC of the first is 250-fold lower: 0.1 µg/mL (≈ 0.729 µM) for the first, 25 µg/mL (≈ 119 µM) for the second.

`CO[C@H]1/C=C/O[C@@]2(C)Oc3c(C)c(O)c4c(O)c(c(/C=N/N5CCN(C)CC5)c(O)c4c3C2=O)NC(=O)/C(C)=C\C=C\[C@H](C)[C@H](O)[C@@H](C)[C@@H](O)[C@@H](C)[C@H](OC(C)=O)[C@@H]1C` [RIFAMPIN] and `CN[C@@H]1[C@H](O[C@H]2[C@H](O[C@H]3[C@H](O)[C@@H](O)[C@H](N=C(N)N)[C@@H](O)[C@@H]3N=C(N)N)O[C@@H](C)[C@]2(O)C=O)O[C@@H](CO)[C@H](O)[C@H]1O` [STREPTOMYCIN] are the same in MIC: 2 µg/mL (≈ 2.43 µM) for the first, 2 µg/mL (≈ 3.44 µM) for the second.
